Assay results taken from ChEMBL document CHEMBL1926589, “2-Anilinonicotinyl linked 2-aminobenzothiazoles and [1,2,4]triazolo[1,5-b] [1,2,4]benzothiadiazine conjugates as potential mitochondrial apoptotic inducers” (Bioorg Med Chem, 2011).
Activity calls are given as the source filed them. No cut-off for these calls is given here.

Experiments:
HL-60 [1] = assay: Induction of apoptosis in human HL60 cells assessed as increase of reactive oxygen species level at 1 uM after 24 hrs using DCFH-DA fluorescent dye based flow cytometric analysis relative to control; assay type: functional
Method in brief: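 HL-60 cells (1 x 10^5 per 1.5 mL) treated 24 h, then loaded with 10 µM H2DCFDA for 30 min at 37 °C. Washed twice in PBS and read in FL-1 (530 nm). Percentage of DCF-positive cells determined; mean ± SD of three experiments.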

HL-60 [2] = assay: Induction of apoptosis in human HL60 cells assessed as decrease in size at 1 uM after 12 hrs by scanning electron microscopy; assay type: functional, cell-based
Method in brief: (§1)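 HL-60 cells at 2 x 10^5/ml in 10% FCS medium exposed to 0.5 or 1 µM for 6–48 h; DMSO vehicle controls. Cells fixed in 2.5% glutaraldehyde in 0.1 M phosphate (pH 7.2) at 4 °C for 1 h, post-fixed in 1% OsO4 and ethanol-dehydrated. Critical-point dried, gold-coated, and imaged by SEM at 40 kV.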

HL-60 [3] = assay: Cell cycle arrest in human HL60 cells assessed as accumulation at G2/M phase at 1 uM after 24 hrs using propidium iodide staining by flow cytometry; assay type: functional, cell-based
Method in brief: (§2)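 HL-60 cells (1 x 10^5 per 1.5 mL) treated 24 h, then fixed in 70% cold ethanol at −20 °C overnight. RNase digestion (400 µg/ml) at 37 °C for 45 min, then propidium iodide (10 µg/ml) for 30 min. Flow cytometry on 10,000 events, FL2-A vs FL2-W, with doublet discrimination. Sub-G0 (hypodiploid) peak taken as apoptotic cells. Mean ± SD of three independent experiments.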

HL-60 [4] = assay: Induction of apoptosis in human HL60 cells assessed as smoothening of surface at 1 uM after 12 hrs by scanning electron microscopy; assay type: functional, cell-based; method in brief: as §1
HL-60 [5] = assay: Induction of apoptosis in human HL60 cells assessed as formation of apoptotic bodies at 1 uM after 24 hrs by scanning electron microscopy; assay type: functional, cell-based; method in brief: as §1
HEp-2 = assay: Growth inhibition of human Hep2 cells at 10 uM by sulforhodamine B assay; assay type: functional; settings: read-out: GI
Method in brief: (§3)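 Single-dose 10 µM screen by sulforhodamine B assay, reported as percent inhibition of cell proliferation. Cells grown in medium with 10% heat-inactivated FBS at 37 °C, 5% CO2, and treated at about 70% confluence or in log phase. Compounds dissolved in DMSO; controls received vehicle (<0.5% v/v).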

HL-60 [6] = assay: Induction of apoptosis in human HL60 cells assessed as late apoptotic cells at 1 uM after 24 hrs using Annexin V-FITC and propidium iodide staining by flow cytometry relative to control; assay type: functional
Method in brief: (§4)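 HL-60 cells (1 x 10^5 per 1.5 mL) treated 24 h, washed twice in PBS and stained in binding buffer with annexin V-FITC and PI. Flow cytometry with FITC in FL-1 (530 nm) and PI in FL-2 (585 nm), using quadrant statistics: lower right taken as apoptotic, upper right as post-apoptotic necrotic. Representative of three independent experiments.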

HL-60 [7] = assay: Inhibition of NF-kappaB expression in human HL60 cells at 1 uM after 24 hrs by Western blotting; assay type: functional, cell-based
Method in brief: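 HL-60 cells treated 24 h and lysed in RIPA buffer on ice; protein measured by Bradford against a BSA standard. 50 µg resolved by SDS-PAGE and transferred to PVDF, blocked in 5% milk/TBST, then primary antibodies 1:1000 for 2 h and HRP secondary 1:1000 for 1 h. ECL detection with β-actin as loading control; bands quantified by densitometry.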

HL-60 [8] = assay: Induction of NO production in human HL60 cells at 1 uM after 24 hrs using DAF-2DA fluorescent dye based flow cytometric analysis; assay type: functional, cell-based
Method in brief: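 HL-60 cells (1 x 10^5 per 1.5 mL) preloaded 30 min with 10 µM DAF-2-DA before treatment. After 24 h exposure, cells were washed and read by flow cytometry in FL-1 as NO-positive population. Mean ± SD of three independent experiments.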

HL-60 [9] = assay: Induction of apoptosis in human HL60 cells assessed as decrease in mitochondrial membrane potential at 1 uM after 24 hrs using rhodamine 123 staining by flow cytometry; assay type: functional; set-up: scale not given: the % may be the effect or the level left
Method in brief: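 HL-60 cells (1 x 10^5 per 1.5 mL) treated 24 h, then stained with rhodamine-123 (5 µg/mL final) for 1 h. Washed, and propidium iodide (5 µg/mL) added just before reading. FL-1 fluorescence from 10,000 events; percentage of low Rh-123 cells taken as loss of membrane potential. Mean ± SD, n=3.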

SiHa = assay: Induction of apoptosis in human SiHa cells assessed as DNA ladder formation at 10 uM after 24 hrs by agarose gel electrophoresis; assay type: functional, cell-based
Method in brief: (§5)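 Cells treated 24 h, then 2 x 10^6 cells lysed (Triton X-100 buffer, pH 8.0) with RNase at 37 °C for 90 min and proteinase-K at 50 °C for 1 h. DNA phenol/chloroform-extracted and ethanol-precipitated, then run on 1.8% agarose at 50 V for 1.5 h in TAE. Ladders viewed under UV.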

IMR-32 = assay: Growth inhibition of human IMR32 cells at 10 uM by sulforhodamine B assay; assay type: functional; settings: read-out: GI; method in brief: as §3
PC-3 = assay: Induction of apoptosis in human PC3 cells assessed as nuclear fragmentation at 1 uM after 24 hrs by DAPI staining-based fluorescence microscopy; assay type: functional, cell-based
Method in brief: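 HL-60 or PC-3 cells treated at 1 µM for 24 h. Air-dried smears fixed in methanol at −20 °C for 20 min and stained with DAPI (1 µg/mL) for 20 min at room temperature in the dark. Mounted in 90% glycerol/PBS and examined by fluorescence microscopy for nuclear morphology.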

HCT-15 = assay: Growth inhibition of human HCT15 cells at 10 uM by sulforhodamine B assay; assay type: functional; settings: read-out: GI; method in brief: as §3
DU-145 = assay: Growth inhibition of human DU145 cells at 10 uM by sulforhodamine B assay; assay type: functional; settings: read-out: GI; method in brief: as §3
SK-N-SH = assay: Growth inhibition of human SK-N-SH cells at 10 uM by sulforhodamine B assay; assay type: functional; settings: read-out: GI; method in brief: as §3
HL-60 [10] = assay: Induction of apoptosis in human HL60 cells assessed as non-viable necrotic cells at 1 uM after 24 hrs using Annexin V-FITC and propidium iodide staining by flow cytometry relative to control; assay type: functional; method in brief: as §4
HL-60 [11] = assay: Induction of apoptosis in human HL60 cells assessed as DNA ladder formation at 10 uM after 24 hrs by agarose gel electrophoresis; assay type: functional, cell-based; method in brief: as §5
HL-60 [12] = assay: Induction of apoptosis in human HL60 cells assessed as caspase9 activation using LEHD-AMC as substrate at 1 uM after 24 hrs by fluorimetry relative to control; assay type: functional
Method in brief: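 HL-60 cells (2 x 10^6) treated 24 h, washed and lysed. Caspase-3, -8 and -9 activities in lysates measured fluorometrically with a commercial caspase fluorescent assay kit. Two independent experiments, each in duplicate.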

HL-60 [13] = assay: Induction of apoptosis in human HL60 cells assessed as blebbing of plasma membrane at 1 uM after 12 hrs by scanning electron microscopy; assay type: functional, cell-based; method in brief: as §1
[14] = Growth inhibition of human 502713 cells at 10 uM by sulforhodamine B assay; assay type: functional; settings: read-out: GI; method in brief: as §3
HL-60 [15] = assay: Cell cycle arrest in human HL60 cells assessed as accumulation at G1 phase at 1 uM after 24 hrs using propidium iodide staining by flow cytometry; assay type: functional, cell-based; method in brief: as §2
HL-60 [16] = assay: Cell cycle arrest in human HL60 cells assessed as accumulation at S phase at 1 uM after 24 hrs using propidium iodide staining by flow cytometry; assay type: functional, cell-based; method in brief: as §2

O=C(Nc1nc2ccc([N+](=O)[O-])cc2s1)c1cccnc1Nc1cc(F)c(F)c(F)c1
Activity (HL-60 [1]): inactive
Activity (HL-60 [2]): Active
Activity (HL-60 [3]): inactive
Activity (HL-60 [4]): Active
Activity (HL-60 [5]): Active
inhibition of growth at 10 µM (HEp-2): 0%
Activity (HL-60 [6]): 8%
inhibition (HL-60 [7]): Active
Activity (HL-60 [8]): inactive
Activity (HL-60 [9]): 45%
Activity (SiHa): inactive
inhibition of growth at 10 µM (IMR-32): 72%
Activity (PC-3): Active
inhibition of growth at 10 µM (HCT-15): 62%
inhibition of growth at 10 µM (DU-145): 39%
inhibition of growth at 10 µM (SK-N-SH): 49%
Activity (HL-60 [10]): 47%
Activity (HL-60 [11]): Active
fold change (FC) (HL-60 [12]): 2
Activity (HL-60 [13]): Active
inhibition of growth at 10 µM [14]: 80%
Activity (HL-60 [15]): inactive
Activity (HL-60 [16]): inactive
